Results as given in the RNAGym collection of RNA variant scans (doi:10.1126/science.aae0568).
Variants at the floor of the assay were thinned out.

B1: tRNA (parent)
chain: GUUCCGUUGGCGUAAUGGUAACGCGUCUCCCUCCUAAGGAGAAGACUGCGGGUUCGAGUCCCGUACGGAACG

Variants of: B1
Experiment: yeast fitness relative to wild type (ratio to wild type); higher = fitter; tRNA-Arg(CCU), competitive growth, 37 C, YPD
Summary of the method: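 The tRNA-Arg(CCU) gene variants were made by chemical synthesis with a 3% per-site mutation rate at 69 sites and inserted at the native genomic locus of Saccharomyces cerevisiae. After pooling, the strains were competed in YPD at 37°C for 24 hours in six parallel replicates. Gene amplicons from the start population and each end population were read by 100-nucleotide paired-end sequencing, and Darwinian fitness relative to wild type was taken from genotype frequency changes. Genotypes needed ≥ 100 starting reads, and estimates < 0.5 were set to 0.5.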

Question: Which yeast fitness does the source give for GUUGCGGUGGCCUAAUGGUUACGCGUCGCCCUCCUAAGGAGAAGACUGCGGGUUCGAGUCCCGUACGGAACG [C4G U7G G12C A20U U28G] here?
Answer: Its yeast fitness is ≤ 0.5.

Question: With GUUCUGUUGGCGUAUUGGUAGCGCGUCUCCCUCCUAAGGAGAAGACUGUGGGUUCGAGUCCCGUACGGAACG [C5U A15U A21G C49U] as the variant, how does the yeast fitness read?
Answer: Its yeast fitness is ≤ 0.5.

Question: Which yeast fitness does the source give for GUUCGGUUGGCGUAAUGGUAACGCGUCUGCCUCCUAAGGAGAAGACUGCGGAUUCGAGUCCCGUACAGAACG [C5G C29G G52A G67A] here?
Answer: Its yeast fitness is ≤ 0.5.

Question: For GUUCCGUUGGCGUAAUGGUAACGCGUCUGCAUCCUAAGGAGCAGACUGCGGGUUCGAGUCCCGUACCGAACG [C29G C31A A42C G67C], which yeast fitness is on record?
Answer: The yeast fitness was 0.606.

Question: For GUUCCGUUGGCGUAAUGGUAACGCGUCACCGUCCCAAGGAGAAGACCGCGGGUUCGAGUUUCGUACGGAACG [U28A C31G U35C U47C C60U C61U], which yeast fitness is on record?
Answer: The yeast fitness was ≤ 0.5.

Question: For GUUCCGUUGGCGUAAUGGUAACGCGUCUCCCUCCUAAGGAGAAGACUGCGGGUUGGAGUCCCGUUCGGAACG [C55G A65U], which yeast fitness is on record?
Answer: The yeast fitness was 0.692.

Question: With GUUCCGUUGACGUAAUGGUAACGCGUCUCCCUUCUAAGGAGAAGUCUCCGGGUUCGAGUCCCGAACGGAUCG [G10A C33U A45U G48C U64A A70U] as the variant, how does the yeast fitness read?
Answer: The yeast fitness was ≤ 0.5.

Question: For GUUUCGUUGGCGUAAUGGUAACGCAUCUCCCUCCUAAGGAGAAGACUCCGGGUUCGUGUCCCGUACGGAACG [C4U G25A G48C A57U], which yeast fitness is on record?
Answer: The yeast fitness was ≤ 0.5.

Question: Which yeast fitness does the source give for GUUGGGUUGGCGUUAUGGUCACGCGUCUCCCUCGUACGGAGAAGACUGUGGGUUCGAGUCCCGUACGGAACG [C4G C5G A14U A20C C34G A37C C49U] here?
Answer: The yeast fitness was 0.559.

Question: Which yeast fitness does the source give for GGUCCGUUCGCGUAAUGGUGACGCGUCUCCCUCCUAAGGAGCGGAGUGUGGGUUCGAGUCCCGUACGGCACG [U2G G9C A20G A42C A43G C46G C49U A69C] here?
Answer: Its yeast fitness is ≤ 0.5.

Question: For GUUCCGUUGGCGUAAUGGUAACGCGUCUCCCUACUAAGAAGAAGACUGCGGCUUGGAGUCCCGUACGGAACG [C33A G39A G52C C55G], which yeast fitness is on record?
Answer: The yeast fitness was ≤ 0.5.

Question: With GUUCCGUUGGGGUAAUGGUAAUGCGUCUCCCUCCUAAGGAGAAGACUGCGGGUUCGAGUCCCGUACGGAUCG [C11G C22U A70U] as the variant, how does the yeast fitness read?
Answer: The yeast fitness was ≤ 0.5.

Question: With GUUCCGUUGGCGUAAUGGUAACGCAUCUCCCUCCUAAGGAGAAGACUGCGGGUUCGACUCCCGUACGGAACG [G25A G58C] as the variant, how does the yeast fitness read?
Answer: Its yeast fitness is 0.901.

Question: With GGUCCGUUGGCGAAAAGGUAACGCGUCUGCCUCCUAAGGAGAAGACUGCGGGUUCGAGUCCCGUACGGAACG [U2G U13A U16A C29G] as the variant, how does the yeast fitness read?
Answer: The yeast fitness was ≤ 0.5.

Question: Which yeast fitness does the source give for GUUCUGUUGGCGUAAUGGUAACGCGUCUCCCUCCUAAGGAGAAGACUGCGGGUUCGAGACCCGUACGGAACG [C5U U59A] here?
Answer: The yeast fitness was 0.886.

Question: With GUUCCGUUGGCGUAAUGGUAACGCGUCUCCCUCCUAAGGAGAAGACUGCGGGUUCGAGUCGCGUACGAAACG [C61G G68A] as the variant, how does the yeast fitness read?
Answer: The yeast fitness was 0.677.

Question: Which yeast fitness does the source give for GUUCCGUUGGCGUAAUGGUUACGCGUCUGCCUCCUAAGGAGAAGACUGCGGGUUCGAGUCCCGUUCGGAACG [A20U C29G A65U] here?
Answer: The yeast fitness was ≤ 0.5.

Question: For GUUCCGUUGACGAAAUGGUAACGUGUCUCCCUCCUAAGGAGAAGACUGCGGGUUCGAGUCCCGUACGGACCG [G10A U13A C24U A70C], which yeast fitness is on record?
Answer: Its yeast fitness is ≤ 0.5.

Question: For GUUCCGUUGGUGUAAUGGUAACGAGUCUCCCUCCUAAGGAGAAGACUGCGGGUUCGAGUCCCGUACGGAUCG [C11U C24A A70U], which yeast fitness is on record?
Answer: The yeast fitness was ≤ 0.5.

Question: For GUUCCAUUGGCGUAAUGCUACCGCGUCUCCCUACUAAGGAGAAGACUGCGGAUUCGAGUCCCGUACGGAACG [G6A G18C A21C C33A G52A], which yeast fitness is on record?
Answer: The yeast fitness was ≤ 0.5.

Question: Which yeast fitness does the source give for GUUCCGUCGGCGUAACGGUAACGCGUCUCCCUCCUAAGGAGAAGACUGCGGGUUCGAGUCCCGUACUGAACG [U8C U16C G67U] here?
Answer: Its yeast fitness is 0.576.

Question: Which yeast fitness does the source give for GUUCCGUUAGCGUAAUGGUAACGCGUGUCCCUCCUAAGGAGAGGACUGCGGGUUCGAGUCCCGUAGGGAACG [G9A C27G A43G C66G] here?
Answer: Its yeast fitness is 0.717.

Question: For GUUCCGUUGGCGUCAUGGUAACGCGUUUCCCUCCUAAGGAGAAGAUUGCGGCUUCGAGUCCCGUACGGAACG [A14C C27U C46U G52C], which yeast fitness is on record?
Answer: Its yeast fitness is ≤ 0.5.

Question: Which yeast fitness does the source give for GUUCCGUUGGCGUAAUGGUAACGCCUCUCCCUCCUAAGGAGAAGACUGCGGGUUCGAGUCUCGUAUGGAACG [G25C C61U C66U] here?
Answer: Its yeast fitness is 0.652.

Question: Which yeast fitness does the source give for GUACCGUUGGCGUAAUGGUAACGCGUCUCCCUCCUAAGGAGAAGACUGCGGGUUCGACUCCCGUACGGAACG [U3A G58C] here?
Answer: Its yeast fitness is 0.987.

Question: Which yeast fitness does the source give for GUUCCGUUGGCGUACUGGUAACGCGUCUCCCUCCUAAGGAGAAGACUGCGGGUUCAAGUCUCGUACGGAACG [A15C G56A C61U] here?
Answer: The yeast fitness was 0.614.

Question: With GUUCCGAUGGCGUAAUGCUAACGCGUCUCCCUCCUAAGGAGAAGACUGCGGGUUCGAGUCCCGUACGGAUCG [U7A G18C A70U] as the variant, how does the yeast fitness read?
Answer: Its yeast fitness is 0.662.

Question: Which yeast fitness does the source give for GUUCCGUUGGAGUAAUGGUAACGCGUCUCCCUGGUAAGGAGAAGACUGCGGGUUCGAGUCACGUACGGAACG [C11A C33G C34G C61A] here?
Answer: The yeast fitness was ≤ 0.5.

Question: For GUUCGGUUGGCGUAAUGGUAACGCGUCUCCGUCCUAAGGAGAAGACUGCGGCUACGAGUCCGGUACGGAACG [C5G C31G G52C U54A C62G], which yeast fitness is on record?
Answer: The yeast fitness was 0.5.

Question: Which yeast fitness does the source give for GUUCGGUUGGCGAAAUGGAAACGCGUCUCUCUCCUAAGGAGAAGACUGCGGGUUCGAGUCCCGUACGGAUCG [C5G U13A U19A C30U A70U] here?
Answer: Its yeast fitness is ≤ 0.5.

Question: For GUUCCGUUGGCGUAAUGGUAACGUGUCUCCCUCCGAAGGAGAAGAAUGCGGGUUCGAGUCCCGUACGGAACG [C24U U35G C46A], which yeast fitness is on record?
Answer: The yeast fitness was ≤ 0.5.

Question: With GUUCCGUUGGCGUAAUGGUAACGCGUCUCCCUCUCAAGGAGAAGACUGCGGGUUCGAGUCCCGUACGGACCG [C34U U35C A70C] as the variant, how does the yeast fitness read?
Answer: Its yeast fitness is ≤ 0.5.

Question: With GUUCCCUUGGCGUAAUGGUAACGCGUCUCCCUCCUAAGGAGAACACUGCGGGUUCGAGUCCCGUACUGAACG [G6C G44C G67U] as the variant, how does the yeast fitness read?
Answer: The yeast fitness was 0.501.

Question: With GUUCCGUUGGCGUAAUGGUACCGCGUCUCCCUCCUAAGGAGAAGACUGCGGGUUGGAGUCCCGUACGGAACG [A21C C55G] as the variant, how does the yeast fitness read?
Answer: The yeast fitness was ≤ 0.5.

Question: For GUUCCGUUGGCGUAAUGGUAACGCGACUCCAUCCUAAGGAGAAGACUGCGGGUUCGAGUCCCGUACGGAACG [U26A C31A], which yeast fitness is on record?
Answer: Its yeast fitness is 0.803.
